Measured values taken from ChEMBL document CHEMBL4689842, “EUbOPEN Chemogenomics Library wave 1” (2021).

Test system: Fibroblast
Test: Multiplex assay against human fibroblast
Format: toxicity, cell-based
Outline: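 With compound added, live cells were imaged on a CQ1 microscope at 37°C and 5% CO2; staining with Hoechst33342, BioTracker Green Microtubule Cytoskeleton Dye, MitoTracker Red and Annexin V Alexa Fluor 680 had been done at seeding. The CellPathfinder machine-learning gating scheme split cells into Hoechst high-intensity objects or normal cells, normal cells into healthy, pyknosed or fragmented nuclei, and pyknosed cells into mitotic or apoptotic. The tubulin, mitochondrial-mass and membrane-permeability phenotypes are per cents of healthy-nucleus cells.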

[1] = 12 h, 1 µM, compound concentration 1 uM, replicate 1
[2] = 12 h, 1 µM, compound concentration 1 uM, replicate 2
[3] = 12 h, 10 µM, compound concentration 10 uM, replicate 1
[4] = 12 h, 10 µM, compound concentration 10 uM, replicate 2
[5] = 24 h, 1 µM, compound concentration 1 uM, replicate 1
[6] = 24 h, 1 µM, compound concentration 1 uM, replicate 2
[7] = 24 h, 10 µM, compound concentration 10 uM, replicate 1
[8] = 24 h, 10 µM, compound concentration 10 uM, replicate 2
[9] = 48 h, 1 µM, compound concentration 1 uM, replicate 1
[10] = 48 h, 1 µM, compound concentration 1 uM, replicate 2
[11] = 48 h, 10 µM, compound concentration 10 uM, replicate 1
[12] = 48 h, 10 µM, compound concentration 10 uM, replicate 2

Cc1[nH]c(/C=C2\C(=O)Nc3ccc(S(=O)(=O)N(C)c4cccc(Cl)c4)cc32)c(C)c1C(=O)N1CCN(C)CC1
Population Apoptotic (%) [1]: 64% | Population Fragmented Nuclei (%) [1]: 25% | Population Healthy Nuclei (%) [1]: 51% | Population Hoechst High Intensity Objects (%) [1]: 8% | Population Membrane Permeable-Phenotype (%) [1]: 40% | Population Mitochondria Different-Phenotype (%) [1]: 6% | Population Mitotic Cells (%) [1]: 35% | Population Normal (%) [1]: 91% | Population Pyknosed Nuclei (%) [1]: 22% | Population Tubulin-Different-Phenotype (%) [1]: 43% | Total Cell Count [1]: 68 | Population Apoptotic (%) [2]: 100% | Population Fragmented Nuclei (%) [2]: 16% | Population Healthy Nuclei (%) [2]: 77% | Population Hoechst High Intensity Objects (%) [2]: 12% | Population Membrane Permeable-Phenotype (%) [2]: 12% | Population Mitochondria Different-Phenotype (%) [2]: 42% | Population Mitotic Cells (%) [2]: 0% | Population Normal (%) [2]: 87% | Population Pyknosed Nuclei (%) [2]: 6% | Population Tubulin-Different-Phenotype (%) [2]: 68% | Total Cell Count [2]: 90 | Population Apoptotic (%) [3]: 61% | Population Fragmented Nuclei (%) [3]: 20% | Population Healthy Nuclei (%) [3]: 61% | Population Hoechst High Intensity Objects (%) [3]: 5% | Population Membrane Permeable-Phenotype (%) [3]: 59% | Population Mitochondria Different-Phenotype (%) [3]: 13% | Population Mitotic Cells (%) [3]: 38% | Population Normal (%) [3]: 94% | Population Pyknosed Nuclei (%) [3]: 18% | Population Tubulin-Different-Phenotype (%) [3]: 93% | Total Cell Count [3]: 76 | Population Apoptotic (%) [4]: 25% | Population Fragmented Nuclei (%) [4]: 10% | Population Healthy Nuclei (%) [4]: 74% | Population Hoechst High Intensity Objects (%) [4]: 12% | Population Membrane Permeable-Phenotype (%) [4]: 40% | Population Mitochondria Different-Phenotype (%) [4]: 97% | Population Mitotic Cells (%) [4]: 75% | Population Normal (%) [4]: 87% | Population Pyknosed Nuclei (%) [4]: 16% | Population Tubulin-Different-Phenotype (%) [4]: 100% | Total Cell Count [4]: 70 | Population Apoptotic (%) [5]: 53% | Population Fragmented Nuclei (%) [5]: 22% | Population Healthy Nuclei (%) [5]: 56% | Population Hoechst High Intensity Objects (%) [5]: 3% | Population Membrane Permeable-Phenotype (%) [5]: 28% | Population Mitochondria Different-Phenotype (%) [5]: 14% | Population Mitotic Cells (%) [5]: 46% | Population Normal (%) [5]: 96% | Population Pyknosed Nuclei (%) [5]: 20% | Population Tubulin-Different-Phenotype (%) [5]: 62% | Total Cell Count [5]: 64 | Population Apoptotic (%) [6]: 100% | Population Fragmented Nuclei (%) [6]: 18% | Population Healthy Nuclei (%) [6]: 72% | Population Hoechst High Intensity Objects (%) [6]: 8% | Population Membrane Permeable-Phenotype (%) [6]: 10% | Population Mitochondria Different-Phenotype (%) [6]: 40% | Population Mitotic Cells (%) [6]: 0% | Population Normal (%) [6]: 91% | Population Pyknosed Nuclei (%) [6]: 9% | Population Tubulin-Different-Phenotype (%) [6]: 55% | Total Cell Count [6]: 65 | Population Apoptotic (%) [7]: 77% | Population Fragmented Nuclei (%) [7]: 41% | Population Healthy Nuclei (%) [7]: 46% | Population Hoechst High Intensity Objects (%) [7]: 7% | Population Membrane Permeable-Phenotype (%) [7]: 38% | Population Mitochondria Different-Phenotype (%) [7]: 50% | Population Mitotic Cells (%) [7]: 22% | Population Normal (%) [7]: 92% | Population Pyknosed Nuclei (%) [7]: 12% | Population Tubulin-Different-Phenotype (%) [7]: 97% | Total Cell Count [7]: 79 | Population Apoptotic (%) [8]: 100% | Population Fragmented Nuclei (%) [8]: 17% | Population Healthy Nuclei (%) [8]: 73% | Population Hoechst High Intensity Objects (%) [8]: 8% | Population Membrane Permeable-Phenotype (%) [8]: 84% | Population Mitochondria Different-Phenotype (%) [8]: 100% | Population Mitotic Cells (%) [8]: 0% | Population Normal (%) [8]: 91% | Population Pyknosed Nuclei (%) [8]: 9% | Population Tubulin-Different-Phenotype (%) [8]: 100% | Total Cell Count [8]: 71 | Population Apoptotic (%) [9]: 61% | Population Fragmented Nuclei (%) [9]: 30% | Population Healthy Nuclei (%) [9]: 48% | Population Hoechst High Intensity Objects (%) [9]: 11% | Population Membrane Permeable-Phenotype (%) [9]: 17% | Population Mitochondria Different-Phenotype (%) [9]: 13% | Population Mitotic Cells (%) [9]: 38% | Population Normal (%) [9]: 88% | Population Pyknosed Nuclei (%) [9]: 21% | Population Tubulin-Different-Phenotype (%) [9]: 65% | Total Cell Count [9]: 68 | Population Apoptotic (%) [10]: 50% | Population Fragmented Nuclei (%) [10]: 16% | Population Healthy Nuclei (%) [10]: 80% | Population Hoechst High Intensity Objects (%) [10]: 17% | Population Membrane Permeable-Phenotype (%) [10]: 27% | Population Mitochondria Different-Phenotype (%) [10]: 15% | Population Mitotic Cells (%) [10]: 50% | Population Normal (%) [10]: 82% | Population Pyknosed Nuclei (%) [10]: 2% | Population Tubulin-Different-Phenotype (%) [10]: 81% | Total Cell Count [10]: 88 | Population Apoptotic (%) [11]: 66% | Population Fragmented Nuclei (%) [11]: 40% | Population Healthy Nuclei (%) [11]: 37% | Population Hoechst High Intensity Objects (%) [11]: 11% | Population Membrane Permeable-Phenotype (%) [11]: 16% | Population Mitochondria Different-Phenotype (%) [11]: 76% | Population Mitotic Cells (%) [11]: 33% | Population Normal (%) [11]: 88% | Population Pyknosed Nuclei (%) [11]: 22% | Population Tubulin-Different-Phenotype (%) [11]: 100% | Total Cell Count [11]: 76 | Population Apoptotic (%) [12]: 50% | Population Fragmented Nuclei (%) [12]: 21% | Population Healthy Nuclei (%) [12]: 72% | Population Hoechst High Intensity Objects (%) [12]: 8% | Population Membrane Permeable-Phenotype (%) [12]: 25% | Population Mitochondria Different-Phenotype (%) [12]: 52% | Population Mitotic Cells (%) [12]: 50% | Population Normal (%) [12]: 91% | Population Pyknosed Nuclei (%) [12]: 6% | Population Tubulin-Different-Phenotype (%) [12]: 95% | Total Cell Count [12]: 72
